One series has as its target human A3A (APOBEC3A) (Homo sapiens, UniProt P31941). As to the kind of experiment: fluorescence-based ssDNA cytosine deaminase assay, A3A. Format: biochemical.
The target in another series is human A3G (APOBEC3G) (Homo sapiens, UniProt Q9HC16). The series is described as follows: fluorescence-based ssDNA cytosine deaminase assay, A3G. It is filed as biochemical.
The target in a further series is A3G-ssDNA complex (Homo sapiens, UniProt Q9HC16). The series is described as follows: EMSA of A3G-ssDNA complex formation. It is filed as binding. The note with it: 0.64 μM A3G, 0.08 μM ssDNA, 50 μM compound, dose response 2, 5, 10 μM.
In series [1] the target is E. coli uracil DNA glycosylase (UDG) (Escherichia coli, UniProt P12295). The series is described as follows: UDG assay. It is filed as biochemical.
The conditions of series [2]: cited from earlier work.
For the next series, the target named is full-length A3G Cys321 (Homo sapiens, UniProt Q9HC16). The series is described as follows: LC-MS/MS of tryptic peptides of inhibitor-treated A3G. It is filed as binding. The note with it: full-length A3G incubated with compound, in-gel trypsin digestion.
The subject of the next series is murine model of diabetes. The note with it: oral dosing; cited from earlier work.
A further series addresses HIV-1 RNase H (Human immunodeficiency virus type 1 group M subtype B, UniProt P04585). The series is described as follows: HIV-1 RNase H inhibition assay. Particulars: read-out: IC50 Values RNase H; A3G inhibitors, this study. Format: biochemical.
The target in a further series is A3G-C308A (Homo sapiens, UniProt Q9HC16, C308A). The series is described as follows: deaminase assay with A3G-C308A mutant. Format: biochemical. The note with it: varying concentrations, parallel to wildtype A3G. The method in brief:
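Full-length human A3G-C308A-mycHis and wildtype A3G were purified from HEK293T cells via the C-terminal His6 tag and assayed in parallel over varying test compound concentrations. Enzyme was diluted in Tris pH 7.4 buffer with protease inhibitors, then incubated 2 h at 37 °C with 10 pmol 6-FAM/TAMRA ssDNA and UDG. NaOH was added for 30 min at 37 °C, then neutralised. Fluorescence read at ex 490/em 520 nm.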

For another series, the target named is A3G C321A (Homo sapiens, UniProt Q9HC16, C321A). The series is described as follows: deaminase assay with A3G-C321A mutant. Particulars: dose response, parallel to wildtype A3G. It is filed as biochemical. The method in brief: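 Wildtype A3G and the C321A mutant were purified side by side as myc-His proteins (>80% homogeneity) from HEK293T cells and tested at varying test compound concentrations. Reactions ran 2 h at 37 °C with 6-FAM/TAMRA ssDNA and UDG, followed by NaOH cleavage, neutralisation and fluorescence at 490/520 nm. Triplicates were normalised to DMSO-only controls and given as mean with SD.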

Where two headings read alike, the source gives them in different places.

Chain of human A3G (APOBEC3G) (Q9HC16 whole entry): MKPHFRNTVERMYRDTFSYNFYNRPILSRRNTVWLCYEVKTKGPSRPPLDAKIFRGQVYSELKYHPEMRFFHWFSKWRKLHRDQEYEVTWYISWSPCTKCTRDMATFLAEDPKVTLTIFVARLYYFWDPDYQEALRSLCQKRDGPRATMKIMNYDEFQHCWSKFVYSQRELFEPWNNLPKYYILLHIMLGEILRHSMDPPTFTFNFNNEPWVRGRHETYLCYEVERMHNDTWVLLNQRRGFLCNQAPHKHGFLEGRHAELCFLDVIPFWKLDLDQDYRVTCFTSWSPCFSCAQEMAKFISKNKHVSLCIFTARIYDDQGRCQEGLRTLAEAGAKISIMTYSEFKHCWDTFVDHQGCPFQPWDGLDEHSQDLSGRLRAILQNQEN
Chain of A3G-ssDNA complex (Q9HC16 whole entry, one chain of several): as the sequence (Q9HC16 whole entry) above
Chain of E. coli uracil DNA glycosylase (UDG) (P12295 whole entry): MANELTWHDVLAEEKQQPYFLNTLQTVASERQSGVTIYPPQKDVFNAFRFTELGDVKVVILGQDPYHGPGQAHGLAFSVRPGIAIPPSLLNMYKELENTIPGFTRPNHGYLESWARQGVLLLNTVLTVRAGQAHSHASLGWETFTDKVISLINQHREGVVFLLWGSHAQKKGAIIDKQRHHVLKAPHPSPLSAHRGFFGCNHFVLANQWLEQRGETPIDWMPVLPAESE
Chain of human A3A (APOBEC3A) (P31941 whole entry): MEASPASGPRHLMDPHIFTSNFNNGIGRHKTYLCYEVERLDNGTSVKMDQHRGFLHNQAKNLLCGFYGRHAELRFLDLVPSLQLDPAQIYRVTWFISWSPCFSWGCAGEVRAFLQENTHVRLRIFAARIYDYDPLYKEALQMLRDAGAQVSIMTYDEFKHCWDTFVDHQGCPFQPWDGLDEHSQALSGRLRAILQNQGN
Chain of full-length A3G Cys321 (Q9HC16 whole entry): as the sequence (Q9HC16 whole entry) above
Chain of A3G C321A (Q9HC16 whole entry C321A): as the sequence (Q9HC16 whole entry) above, with C321A counted along it
Chain of A3G-C308A (Q9HC16 whole entry C308A): as the sequence (Q9HC16 whole entry) above, with C308A counted along it

Consider `CN(N=O)c1cc(O)ccc1O` [MN10, Dephostatin], for which the IC50 against human A3A (APOBEC3A) is 150 µM; against human A3G (APOBEC3G), 0.43 µM; in series [1], above 200 µM. In addition, the “inhibition of A3G's ssDNA binding activity (A3G-ssDNA complex formation)” value at A3G-ssDNA complex is reported as “only exceptions”. In addition, the stability result in series [2] is “too unstable for most biological applications”.

As to `CN(N=O)c1ccc(O)c(O)c1` [MN30, Methyl-3,4-dephostatin], the IC50 was above 200 µM at human A3A (APOBEC3A) (read-out: IC50 Values A3A, dose response, purified A3A-mycHis); 9.1 µM on human A3G (APOBEC3G) (read-out: IC50 Values A3G, dose response, purified full-length A3G-mycHis); above 200 µM in series [1] (read-out: IC50 Values UDG, no deaminase, uracil ssDNA substrate); above 25 µM at HIV-1 RNase H. Further, on full-length A3G Cys321, the “mass addition to C321 containing tryptic peptide (covalent modification)” value is given as 167.11 Da. Also, the “inhibition of A3G's ssDNA binding activity (A3G-ssDNA complex formation)” value at A3G-ssDNA complex is “no inhibition”. For the same compound, the “efficacy in a murine model of diabetes” value in the series on murine model of diabetes is “demonstrated efficacy”. Further, the “susceptibility of A3G-C308A deaminase activity to inhibition” value on A3G-C308A is recorded as “wildtype susceptibility”. Moreover, at A3G C321A, the “susceptibility of A3G C321A deaminase activity to inhibition” value is “fully resistant”.
